“Also recorded” adds a separate entry of the source. Like-named read-outs stand apart in the source and are kept apart here. One block for each compound: values may come before it.
How the values were obtained:
[1] = Semaglutide and SNAC urine bioanalysis / renal clearance; assay type: in vivo, human; settings: for CLR: based on 0–36 h after the tenth dosing, geometric mean (CV)
Method in brief: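 Urine collected pre-dose day 1 and fractionated over set intervals on days 10–11 after the tenth dose, then stored at -20 °C. 1% Triton X-100 added, 1 part per 9 parts urine. Semaglutide and SNAC quantified by the plasma LC-MS/MS methods with ranges corrected by 1.111. Renal clearance derived over 0–36 h after the tenth dose.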

[2] = SNAC plasma pharmacokinetics after ten once-daily doses of oral semaglutide; assay type: in vivo, human; settings: for tmax,Day10: median (minimum, maximum)
Method in brief: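 Oral tablets (300 mg SNAC) given once daily, 5 mg semaglutide days 1–5 then 10 mg days 6–10, with 120 mL water after >6 h fast and no intake for 30 min after. K3EDTA plasma sampled, including extra points within 24 h after last dose, stored at -20 °C. SNAC measured by LC-MS/MS after in-line solid-phase preparation against an analogue IS (5.00-2000 ng/mL, fivefold dilution above). AUC24 by linear trapezoid; Cmax and tmax observed.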

[3] = Effect of haemodialysis on semaglutide and SNAC exposure in subjects with ESRD; assay type: in vivo, human
Method in brief: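 ESRD subjects on haemodialysis three times weekly, started right after dosing (blood flow 500-600 mL/min, ultrafiltration 0-23 mL/min, low- or high-flux membranes). Semaglutide: observed AUC 144–148 h during day-16 dialysis divided by predicted AUC, with λz taken from inter-dialysis plasma levels at 76, 96, 120 and 144 h. SNAC: AUC4 on dialysis day 9 vs non-dialysis day 10, compared by log-scale linear model (dialysis, subject fixed).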

[4] = subcutaneous administration; monkeys; cited from earlier work
[5] = assay type: in vivo, human; settings: once-daily oral semaglutide, not characterised in the trial
Method in brief: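 Ten once-daily oral doses given, 5 mg for 5 days then 10 mg for 5 days, fasted. Plasma sampled pre-dose and to 504 h after the last dose, K3EDTA, stored at -20 °C. Semaglutide measured by LC-MS/MS after protein precipitation (0.729-60.8 nmol/L, 1/concentration² weighting). t½ = ln(2)/λz, with λz from log-linear regression on the terminal phase.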

[6] = subcutaneous administration; humans; cited from earlier work
[7] = subcutaneous administration; rats; cited from earlier work
[8] = mild renal impairment vs normal renal function
[9] = moderate renal impairment vs normal renal function
[10] = severe renal impairment vs normal renal function

- CLR ([1]; ESRD (n = 11)): 0.01 (508.51) L/h
- CLR ([1]; mild renal impairment (n = 12)): 0.08 (87.88) L/h
- CLR ([1]; moderate renal impairment (n = 12)): 0.09 (92.63) L/h
- CLR ([1]; normal renal function (n = 24)): 0.06 (104.33) L/h
- CLR ([1]; severe renal impairment (n = 12)): 0.04 (98.22) L/h
- AUC24,Day10 ([2]; ESRD (n = 11), after tenth dose, geometric mean (CV)): 1471.4 (27.0) nmol·h/L
- tmax,Day10 ([2]; ESRD (n = 11), after tenth dose): 0.83 (0.17, 5.00) h
- estimated ratio Cmax,Day10 ([2]; ESRD vs normal renal function): 0.79
- estimated ratio of the AUC24,Day10 ([2]; ESRD vs normal renal function): 1.32
- AUC24,Day10 ([2]; mild renal impairment (n = 12), after tenth dose, geometric mean (CV)): 1311.6 (31.5) nmol·h/L
- tmax,Day10 ([2]; mild renal impairment (n = 12), after tenth dose): 0.58 (0.33, 2.50) h
- estimated ratio Cmax,Day10 [2, 8]: 0.94
- estimated ratio of the AUC24,Day10 [2, 8]: 1.19
- AUC24,Day10 ([2]; moderate renal impairment (n = 12), after tenth dose, geometric mean (CV)): 1335.9 (34.6) nmol·h/L
- tmax,Day10 ([2]; moderate renal impairment (n = 12), after tenth dose): 0.67 (0.33, 6.00) h
- estimated ratio Cmax,Day10 [2, 9]: 0.70
- estimated ratio of the AUC24,Day10 [2, 9]: 1.30
- AUC24,Day10 ([2]; normal renal function (n = 24), after tenth dose, geometric mean (CV)): 1028.8 (29.2) nmol·h/L
- tmax,Day10 ([2]; normal renal function (n = 24), after tenth dose): 0.75 (0.33, 3.00) h
- Cmax ([2]; read-out: Cmax,Day10, ESRD (n = 11), after tenth dose, geometric mean (CV)): 936 nM
- AUC24,Day10 ([2]; severe renal impairment (n = 12), after tenth dose, geometric mean (CV)): 1522.8 (31.8) nmol·h/L
- tmax,Day10 ([2]; severe renal impairment (n = 12), after tenth dose): 0.67 (0.17, 1.00) h
- estimated ratio Cmax,Day10 [2, 10]: 1.06
- estimated ratio of the AUC24,Day10 [2, 10]: 1.49
- estimated ratio of AUC4 on day 9 during haemodialysis to AUC4 on day 10 ([3]; haemodialysis vs no haemodialysis): 0.95
Compound: O=C([O-])CCCCCCCNC(=O)c1ccccc1O.[Na+] [SNAC, sodium N-(8-[2-hydroxybenzoyl]amino) caprylate]

- time to reach steady state (predicted) [5]: 4–5 weeks
- AUC144–148 h,dial/AUC144–148 h,pred (estimated ratio) ([3]; observed during haemodialysis (day 16) over predicted): 0.97
Compound: CC[C@H](C)[C@H](NC(=O)[C@H](Cc1ccccc1)NC(=O)[C@H](CCC(=O)O)NC(=O)[C@H](CCCCNC(=O)COCCOCCNC(=O)COCCOCCNC(=O)CC[C@H](NC(=O)CCCCCCCCCCCCCCCCC(=O)O)C(=O)O)NC(=O)[C@H](C)NC(=O)[C@H](C)NC(=O)[C@H](CCC(N)=O)NC(=O)CNC(=O)[C@H](CCC(=O)O)NC(=O)[C@H](CC(C)C)NC(=O)[C@H](Cc1ccc(O)cc1)NC(=O)[C@H](CO)NC(=O)[C@H](CO)NC(=O)[C@@H](NC(=O)[C@H](CC(=O)O)NC(=O)[C@H](CO)NC(=O)[C@@H](NC(=O)[C@H](Cc1ccccc1)NC(=O)[C@@H](NC(=O)CNC(=O)[C@H](CCC(=O)O)NC(=O)C(C)(C)NC(=O)[C@@H](N)Cc1cnc[nH]1)[C@@H](C)O)[C@@H](C)O)C(C)C)C(=O)N[C@@H](C)C(=O)N[C@@H](Cc1c[nH]c2ccccc12)C(=O)N[C@@H](CC(C)C)C(=O)N[C@H](C(=O)N[C@@H](CCCNC(=N)N)C(=O)NCC(=O)N[C@@H](CCCNC(=N)N)C(=O)NCC(=O)O)C(C)C [semaglutide]
- detection in urine ([1]; urine samples days 10–11, except one subject in the ESRD group): not detected in urine; also recorded: not generally detected
- intact semaglutide in urine [4]: not detected
- intact semaglutide in urine, of the administered dose [6]: 3.1%
- intact semaglutide in urine, of the administered dose [7]: less than 1%
